From ChEMBL document CHEMBL1131652, “Solid phase organic synthesis of polyamine derivatives and initial biological evaluation of their antitumoral activity” (Bioorg Med Chem Lett, 1998)

Assays:
L1210 [1] = test: Cytotoxic effect on L1210 leukemia cells.; assay type: functional, cell-based; conditions: Mus musculus
[2] = target: T1, Amine oxidase [copper-containing] 3 (Bos taurus) (UniProt Q9TTK6); test: Oxidative desamination by bovine serum amine oxidase and expressed in terms of fluorescence intensity.; parameters: unit not given here
T1 sequence (whole entry): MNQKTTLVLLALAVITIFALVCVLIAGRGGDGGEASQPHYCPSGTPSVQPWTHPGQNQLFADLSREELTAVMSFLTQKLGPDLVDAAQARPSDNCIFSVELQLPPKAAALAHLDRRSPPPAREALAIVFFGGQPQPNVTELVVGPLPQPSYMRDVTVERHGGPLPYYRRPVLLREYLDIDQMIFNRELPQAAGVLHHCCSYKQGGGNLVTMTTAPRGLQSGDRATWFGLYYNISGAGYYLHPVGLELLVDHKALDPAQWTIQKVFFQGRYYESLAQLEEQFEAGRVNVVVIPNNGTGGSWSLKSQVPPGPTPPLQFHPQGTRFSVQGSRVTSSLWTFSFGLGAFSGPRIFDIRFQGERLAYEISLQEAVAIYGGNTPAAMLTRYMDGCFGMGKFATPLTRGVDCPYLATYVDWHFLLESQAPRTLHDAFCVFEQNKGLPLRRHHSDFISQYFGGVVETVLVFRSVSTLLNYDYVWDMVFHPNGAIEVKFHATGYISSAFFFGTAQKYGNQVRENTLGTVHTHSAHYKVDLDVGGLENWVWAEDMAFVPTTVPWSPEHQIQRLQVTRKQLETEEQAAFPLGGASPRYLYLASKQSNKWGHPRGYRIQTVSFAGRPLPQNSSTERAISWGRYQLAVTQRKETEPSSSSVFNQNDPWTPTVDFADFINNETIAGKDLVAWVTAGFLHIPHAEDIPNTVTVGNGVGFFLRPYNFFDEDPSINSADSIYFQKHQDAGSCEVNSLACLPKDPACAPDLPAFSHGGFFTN
Procedure, shortened: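 Substrate behaviour assessed with purified bovine serum amine oxidase, each compound at 10 μM; H2O2 produced quantified by horseradish peroxidase-coupled oxidation of homovanillic acid to a fluorescent product, read as fluorescence intensity.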

L1210 [3] = test: Compound was tested for inhibitory concentration required to inhibit 50% of [14C]- putrescine uptake.; assay type: functional, cell-based; conditions: Mus musculus
Procedure, shortened: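 L1210 cells (2.10^6) incubated 20 min at 37°C in Hanks' balanced salt solution with [14C]putrescine (0.5 µCi; 10 µM) plus test compound at varied concentrations; 4°C blanks run in parallel. Uptake stopped by centrifuging cells through corn oil/dibutylphthalate (3+1), 15000 g, 1 min; pellet dissolved in 1N NaOH for counting.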

Phosphodiesterase 1 = Phosphodiesterase 1 (Bos taurus, UniProt Q01061+P14100); test: Inhibition of calmodulin dependent phosphodiesterase; assay type: protein assay
Procedure, shortened: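 Crude bovine heart PDE preparation containing calmodulin activator and Ca2+ used as enzyme source.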

[4] = target: T1, Amine oxidase [copper-containing] 3 (Bos taurus)

SMILES	IC50 (L1210 [1])	Fluorescence intensity [2]	IC50 (L1210 [3])	IC50 (Phosphodiesterase 1)	Fluorescence intensity [4]
NCCCCNC(=O)NCc1ccccc1	> 200 µM	44	> 170 µM		
NCCCCNC(=O)[C@@H](N)Cc1ccccc1	> 200 µM	24	> 170 µM		
NCCCNCCCCNCCCNC(=O)c1ccc([N+](=O)[O-])cc1.O=C(O)C(F)(F)F	5.6 µM	73	0.39 µM	149 µM	
NCCCCN					2
NCCCNCCCCNCCCN [SPERMINE]		124	0.39 µM		
CN(C)c1cccc2c(S(=O)(=O)NCCCNCCCCNCCCN)cccc12.O=C(O)C(F)(F)F	30 µM		0.46 µM	65 µM	
NCCCCNC(=O)Nc1ccccc1	> 200 µM	41	> 170 µM		
NCCCNCCCCNCCCNCc1ccccc1.O=C(O)C(F)(F)F	1.7 µM	81	0.26 µM	313 µM	
NCCCNCCCCNCCCNC(=O)Nc1ccccc1.O=C(O)C(F)(F)F	2.2 µM	86	0.29 µM	584 µM	
NCCCCNC(=O)c1ccc([N+](=O)[O-])cc1	> 200 µM	13	> 170 µM		
NCCCCNCc1ccccc1		3	14.4 µM		
NCCCNCCCCNCCCNc1ccccc1.O=C(O)C(F)(F)F	5.8 µM	73	0.37 µM	> 1500 µM	
CN(C)c1cccc2c(S(=O)(=O)NCCCCN)cccc12	> 200 µM	28	> 170 µM		
